Sequences and labels used below:
B1: tRNA (parent)
chain: GUUCCGUUGGCGUAAUGGUAACGCGUCUCCCUCCUAAGGAGAAGACUGCGGGUUCGAGUCCCGUACGGAACG

This sample holds only a part of the variants without activity.

Variants of B1 are the subject of this series. Put plainly: yeast fitness relative to wild type (ratio to wild type); higher = fitter; tRNA-Arg(CCU), competitive growth, 37 C, YPD. Put shortly:
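Variants of the tRNA-Arg(CCU) gene were chemically synthesised with a 3% per-site mutation rate across 69 sites and placed at the native genomic locus in Saccharomyces cerevisiae. Six parallel replicates of the pooled strains were competed in YPD at 37°C for 24 hours, and gene amplicons from the start and end populations were read by 100-nucleotide paired-end sequencing. Darwinian fitness relative to wild type was derived from changes in genotype frequencies. Genotypes required ≥ 100 starting reads, and estimates < 0.5 were set to 0.5.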
Consider GUUCCGUUGGCGUAUUGGUAACGCGUCUCCCUCGUAGGGCGAAGACUGCGGGUUCGAGUCCCGCACGGAACG [A15U C34G A37G A40C U64C], for which the yeast fitness was ≤ 0.5.
In the case of GUUCCGUUGGCGUAAUGGUAACGCGUCUCCCCCCUAAGGAGAAGACUGCGGGUUCGAGUGCCGUACGGUACG [U32C C60G A69U], the yeast fitness was ≤ 0.5.
On to GUUCCAUUGGCGUAAUGGUAACGCGUCUCCCUCCUAAGGAGAAGACUGCGGGUUAGAGUCCCGUACGGAACG [G6A C55A], for which the yeast fitness is 0.587.
To GUUCCGUUGGCGUAAUGGUACCGCGUCUCCCUCCUAAGGAGAAGACUGUGGGUUCGAGUCCCGUACGGAACG [A21C C49U] belongs 0.824; to GUUCCGUUGGCGUAAUGGUAAUGCGUCUCCCUCCUAGGGAGAAGACUGCGGGUUCGAGUCCCGUACGGAACG [C22U A37G], 0.662; to GUUCCGUUGGCGUAAUGGUAACGAGUCUCCUUCCUAAGGAGAAGACUGCGGGUUCCAGUCCCGUACGGAACG [C24A C31U G56C], ≤ 0.5.
The same measure for GUUCCGUAGGCGUAAUGGUAACGCGUCUCCCUCCUGAGGCGAAGACAGCGGGUUCGAGUCCCGUACGGAACG [U8A A36G A40C U47A]: ≤ 0.5.
For GUUCCGUUGGCGUAAUGGUAACGCGUCUCCCUCCUAAGGAGAAGACUGCGGGUUCGAGUUCCGUACGGAUCG [C60U A70U], the yeast fitness amounted to 0.655.
For the variant GUUCCGUUGGCGUAAAGGUAACGCGUCUCUCUCCUUAGGAGAAGACUGCGGGUUCGAGUCCCAUACGGAACG [U16A C30U A36U G63A], the yeast fitness is ≤ 0.5.
Take GUUCCGUUGGCGUAAUGGUAUCGCGUGUCCCUCCUAAGGAGAUGACUGCGGGUUCGAGUCCCGUACGGAACG [A21U C27G A43U]: the yeast fitness was ≤ 0.5.
To GUUCCGUUGGCGUAAUGGUAACGCGUCUCCCUCCUAAGGAGAAGACUGCAGGUUCGAGUCGCGUACGGAACG [G50A C61G] belongs 0.737.
The same measure for GAUCCGUUGGCGUAAUGAUAACCCGUCUCCCUCCUAAGGAGAAGUCUGCGGGUUCGAGUCCCGUACGGAACG [U2A G18A G23C A45U]: 0.573; for GUUCCGUUGGCGUAAUGGUAACGCGUCUCCCUCCUAAGGAGACGACCGCGGGUUCGAGUCCCGUACGGAACG [A43C U47C]: 1.07.
The same measure for GUUCCGUUGGCGUAAUGGUAAGGCGUCCCCGUCCUAAGGAGAAGACUGCGGGUUCGAGUCCCGUACGGAACG [C22G U28C C31G]: 0.6.
With GUUCCGUUGGCGUAAUGGUAACGCGUCUCCCUCCAAAGGAGAAGACUGCGGGUUCGAGUCCAGUAGGGAACG [U35A C62A C66G], the yeast fitness amounted to 0.66.
The same measure for GUUCGGUUGGCGUAAUGGUAACGCGUUUCCAUCCCAAGGAGAAGACUGCGGGUUGGAGUCCCGUAUGGACCG [C5G C27U C31A U35C C55G C66U A70C]: ≤ 0.5; for GUAUCGUUGGCGAAAUGGUAACGCGUCUCCCUCCUUAGGAGAAGACUGCGGGUUCGAGUCCCGUAUGGAACG [U3A C4U U13A A36U C66U]: 0.641; for GUUCGGUUGGCGUAAUGGUAAAGCGUCUCCCUCCUAAGGAGUAGACUACGGGUUCGAGUCCAGUACGGAACG [C5G C22A A42U G48A C62A]: ≤ 0.5.
The same measure for GUCCCGUUGGCGUAAUGGUAACGCGUCUCCCUCCUAAGGAGAAGAAUGCGGGUUCAAGUCCCGUACGGAACG [U3C C46A G56A]: 0.699.
To GUUCCGUUGGCGUAAUGGUAAAGCGUCUCCCUACUUAGGAGAAGACUGCGGGUUCGAGUCCCGUACGGAACG [C22A C33A A36U] belongs ≤ 0.5; to GUUCCGUUGGCGUAAUGGUAACGCGUCUCCCUCCUAAAGAGAAGACUGCGGGUUCGAGUCCAGUAGGGAACG [G38A C62A C66G], 0.804; to GUUGCGGUGGCCUAAUGGUUACGCGUCUCCCACCUAAGGAGAAGACUGCGGGUUCGAGUCCCGUACGGAACG [C4G U7G G12C A20U U32A], ≤ 0.5.
As for GUUCCCUUGGCGUAAUGGAAACGCGUCUCCCUCCUAAGGAGAAGACUGCGGGUUCGAGUCCCGUACGGAACG [G6C U19A], the yeast fitness was 0.78.
Regarding GUUCCGUUGGCGUAAUAGUAGCACGUGUCCCUCCUAUGGAGAAAACUGUGGGUUCGAGUCCCGUACGGAACG [G17A A21G G23A C27G A37U G44A C49U], the yeast fitness is ≤ 0.5.
The same measure for GUUCCGUUGGCGUAAUGGAAACGCGUCUCCCUUCUUAGGAGAAGACUGCGGGUUCGAGUCCCGUAUGGAACG [U19A C33U A36U C66U]: ≤ 0.5; for GUUCCAUUGGCGUAAUGGUAUCGCGUCUCCCUCCUAAGGAGAAGUCUCCGGGUUCGCGUCCCGUACUGAACG [G6A A21U A45U G48C A57C G67U]: ≤ 0.5.
Consider GUUCCGAUGGCGUAAUGGGAACGCGUCUCCCUCCUAAGGAGAAGACUGCGGGUUCGAAUCCCGUACGGCACG [U7A U19G G58A A69C], for which the yeast fitness came to 0.527.
The same measure for GUUCCGUUGGCGUAAUGGUAACGCGUCUCCCGCCUAAGGAGAAGACUGCGGGUUCGAGUCUCGUACUGAACG [U32G C61U G67U]: ≤ 0.5.
Consider GUUCCGUUGGCGUGAUGAUAACGCGUCUCCCACCUAAGGAGAAAACUGCGGGUUCGAGUCCCGUCCGGAACG [A14G G18A U32A G44A A65C], for which the yeast fitness was ≤ 0.5.
As to GUUCCGUUGGCGUAUUGGUAACGGGUCUCCCACCUAAGGAAAAGACUGCGGGUUCGAGUCCCGUACGGAACG [A15U C24G U32A G41A], the yeast fitness was ≤ 0.5.
Take GUUCUGUUGGCGUAAUGGUAACGCGUCUCCCUCCUAAGGAGAAGACUGCGGGUUCGAGUACCGUACGGAACG [C5U C60A]: the yeast fitness came out at 0.585.
For the variant GUUGCGUUGGCGUAACGGUAACGCGUCUCCCACCUAAGGAGAAGAUUGCGGGUUCGAGUCCCCUACGGAACG [C4G U16C U32A C46U G63C], the yeast fitness was ≤ 0.5.
The same measure for GUUCCGUUGGCGUAAUGGAAACGCGUCUCCCUCCUAAGGAGAAGACUGCGCGUUCGAGUCCCGUACGGAACG [U19A G51C]: 0.636; for GUUCCGUUGGCGUCAUGGUAACGCCUGUCCCUCUAAAAGAGAAGACUGCGGGUUCGAGUCCCGUACGGAGCG [A14C G25C C27G C34U U35A G38A A70G]: ≤ 0.5.
GUUCCGUUGGGAUAAUGGUAACGCGUCUCCGUCCUAAGGAGAAGACUGCGGGUUCGAGUCCCGUACGGUACG [C11G G12A C31G A69U]: the yeast fitness is ≤ 0.5.
To GUUUCAUUGGCGUAAUGGUAACGCGUCUCCCUCCUAAGGAGCAGACUGCGGGUUCGAGUCCCGUAUGGAACG [C4U G6A A42C C66U] belongs ≤ 0.5.
Consider GUUCCGUCGACGUAAUGGCAACGCGUCUCCCUCCUAAGGAAAAGACCGCGGGUUCGAGUCCCGUACGGAACG [U8C G10A U19C G41A U47C], for which the yeast fitness came out at 0.537.
In the case of GUUCCGUUGGCGUAGUGGUAACGCGUCUCCCUCCUACGGAGAAGAUUGUGGGUUCGAGUCCCGUACGGAACG [A15G A37C C46U C49U], the yeast fitness was ≤ 0.5.

For the origin of these results see the RNAGym collection of RNA variant scans (doi:10.1126/science.aae0568).
